Calls of active or inactive are those of the source. The rule behind the calls is not given here.
Legend:
[1] = tested on: Liver; experiment: Antioxidant activity in Wistar rat liver assessed as inhibition of Fe2+/ascorbate-induced lipid peroxidation at 0.1 mM after 1 hr by TBARS assay relative to control; assay type: functional, tissue-based
How it was run: (§1)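 Lipid peroxidation assay: MDA formation measured with thiobarbituric acid. Tested at 1 mM and 0.1 mM, melatonin as positive control. Values are % mean inhibition from at least triplicate analyses.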

[2] = tested on: Liver; experiment: Antioxidant activity in Wistar rat liver assessed as inhibition of Fe2+/ascorbate-induced lipid peroxidation at 1 mM after 1 hr by TBARS assay relative to control; assay type: functional, tissue-based; how it was run: as §1
[3] = Antioxidant activity of the compound assessed as inhibition of xanthine-xanthine oxidase-mediated superoxide radical formation at 0.1 mM after 3 mins by NBT reduction assay relative to control; assay type: functional
How it was run: (§2)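 Superoxide anion generated by xanthine/xanthine oxidase and detected spectrophotometrically by nitroblue tetrazolium reduction. Test concentrations 1 mM and 0.1 mM, melatonin as positive control. Values are % mean inhibition from at least triplicate determinations.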

[4] = Antioxidant activity of the compound assessed as inhibition of xanthine-xanthine oxidase-mediated superoxide radical formation at 1 mM after 3 mins by NBT reduction assay relative to control; assay type: functional; how it was run: as §2
[5] = tested on: Radical scavenging activity; experiment: Antioxidant activity of the compound assessed as DPPH free radical scavenging activity at 0.1 mM after 30 mins by spectrophotometric analysis relative to control; assay type: functional
How it was run: (§3)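 Free-radical scavenging measured as bleaching of the stable radical DPPH at 517 nm. Tested at 1 mM and 0.1 mM, melatonin as positive control. Results are % mean inhibition, average of at least triplicate analyses.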

[6] = tested on: Radical scavenging activity; experiment: Antioxidant activity of the compound assessed as DPPH free radical scavenging activity at 1 mM after 30 mins by spectrophotometric analysis relative to control; assay type: functional; how it was run: as §3

SMILES | inhibition [1] [%] | inhibition [2] [%] | inhibition [3] | inhibition [4] | inhibition [5] | inhibition [6]
COc1cc(-c2cc3ccccc3[nH]2)cc(OC)c1OC | 33 | 28 | 13% | 42% | 9% | 35%
Nc1ccc(-c2cc3c(Cl)cccc3[nH]2)cc1 | 30 | 30 | inactive | 18% | 44% | 69%
COc1ccc(-c2cc3ccccc3[nH]2)cc1 | 14 | 24 | 12% | 43% | 6% | 38%
COc1ccc(-c2cc3ccccc3[nH]2)cc1OC | 13 | 27 | 12% | 70% | 12% | 44%
COc1ccc(-c2cc3cc(F)cc(Cl)c3[nH]2)cc1OC | 13 | 24 | inactive | 39% | inactive | 10%
COc1cc(-c2cc3cc(F)ccc3[nH]2)cc(OC)c1OC | 10 | 19 | 9% | 50% | 3% | 23%
Nc1ccc(-c2cc3cccc(F)c3[nH]2)cc1 | 26 | 30 | 15% | 23% | 43% | 77%
Nc1ccc(-c2cc3ccc(Cl)cc3[nH]2)cc1 | 35 | 35 | 17% | 20% | 50% | 77%
O=[N+]([O-])c1ccc(-c2cc3cc(F)cc(Cl)c3[nH]2)cc1 | 5 | 20 | inactive | 39% | inactive | 5%
Nc1ccc(-c2cc3cc(Cl)ccc3[nH]2)cc1 | 30 | 31 | inactive | 22% | 23% | 70%
COc1ccc2[nH]cc(CCNC(C)=O)c2c1 | 45 | 85 | 19% | 75% | 81% | 98%
COc1ccc(-c2cc3cc(F)ccc3[nH]2)cc1F | 7 | 13 | inactive | inactive | inactive | inactive
COc1ccc(-c2cc3cc(F)ccc3[nH]2)cc1OC | 10 | 24 | inactive | 51% | 2% | 21%
Nc1ccc(-c2cc3ccccc3[nH]2)cc1 | 13 | 26 | 16% | 30% | 43% | 74%
Nc1ccc(-c2cc3cc(F)ccc3[nH]2)cc1 | 17 | 19 | 20% | 35% | 18% | 28%
COc1ccc2[nH]c(-c3ccc(N)cc3)cc2c1 | 33 | 42 | 14% | 35% | 69% | 85%
COc1ccc(-c2cc3cc(F)cc(Cl)c3[nH]2)cc1 | 6 | 33 | inactive | 32% | inactive | inactive
Nc1ccc(-c2cc3ccc(F)cc3[nH]2)cc1 | 22 | 35 | 35% | 81% | 65% | 80%

Reference: ChEMBL document CHEMBL2375243, “Synthesis and antioxidant properties of substituted 2-phenyl-1H-indoles” (Bioorg Med Chem Lett, 2013)
